Assay outcomes deposited in PubChem by several laboratories.
Jurkat NFkB inh – lowers PMA/ionomycin-induced NF-kB signal in Jurkat cells | inhibition, % at 4 µM | PMA/ionomycin-induced NF-kB luciferase reporter, luminescence | 330,000 compounds, 0.53% hits; in the data active means inhibition above about 50%
GPR7 antag – blocks human GPR7 receptor signaling; P48145; GPR7-expressing cells, fluorescence antagonist assay; inhibition, % at 4.4 µM; 290,000 compounds, 1.1% hits; in the data active means inhibition above about 16%, passing the limit was not always enough;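 further: cells stimulated with the agonist NPW; 0% = agonist with vehicle and 100% = vehicle without agonist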
Target sequence (P48145 whole entry, looked up): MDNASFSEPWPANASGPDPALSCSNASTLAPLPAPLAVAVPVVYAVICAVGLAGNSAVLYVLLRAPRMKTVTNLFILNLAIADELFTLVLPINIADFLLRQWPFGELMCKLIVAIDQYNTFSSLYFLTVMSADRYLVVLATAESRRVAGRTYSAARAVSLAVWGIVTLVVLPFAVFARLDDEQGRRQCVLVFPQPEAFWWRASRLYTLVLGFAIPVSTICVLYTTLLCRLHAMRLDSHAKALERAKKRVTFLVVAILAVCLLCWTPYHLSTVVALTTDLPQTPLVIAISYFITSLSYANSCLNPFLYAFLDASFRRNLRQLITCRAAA
HSF1 inh – HSF1 inhibition; AID 2098; NIH3T3-HGL HSE-luciferase, MG132-induced, luminescence 8 h; hits give low values; 300,000 compounds, 0.77% hits; activity change, negative = inhibition, % at 7.5 µM (by protocol);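 active means more than half of replicate wells show activity change below -50%, luminescence cut by over half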;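 further: luciferase reports HSF-1 transcriptional activity via heat shock element; 0% = median of DMSO wells and -100% = zero luminescence signal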
HSF-1 act – increases HSF-1 driven luciferase reporter signal | AID 504408 | 300,000 compounds, 1.7% hits | activation, % at 9 µM | NIH3T3-HGL HSF-1 luciferase reporter, MG132, 8 h; 100% = twice DMSO control signal;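 active means mean replicate activation of at least 50% with a set share of replicates each reaching 50%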;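 further: 0% = median of the neutral control wells and 100% = twice that signal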
697 NFkB inh – inhibitors of the PMA/ionomycin-induced NF-kB reporter in 697 B cells. 697 B-cell NF-kB luciferase reporter, 16 h. inhibition, % at 4 µM. 330,000 compounds, 0.33% hits; in the data active means inhibition above about 35%
T cruzi repl – T. cruzi replication inhibition; 300,000 compounds, 1.4% hits; inhibition, % (concentration not given with the values); T. cruzi beta-gal in NIH3T3, luminescence, 90 h;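 active means mean inhibition across valid replicates above about 55%, limit read from the data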;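 further: signal also drops with host cell toxicity which is not excluded here; 0% = plate median of DMSO wells and 100% = zero luminescence signal; higher percent means less beta-gal luminescence so fewer parasites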
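assay system = mouse NIH/3T3 fibroblasts infected with β-gal-expressing T. cruzi Tulahuen C4 | input = 5,000 NIH/3T3 host cells per well | buffer or medium = DMEM plus 2% FBS | timing = 3 h host attachment, then at least 90 h co-culture | measured by = GalScreen luminescence, 60 min | evaluation = luminescence reflecting intracellular parasite burden, expressed as percent inhibition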
* = called active by the depositor; ? = inconclusive; nt = no result given. Most compounds without a hit are left out; they make up all but 4.8% or so of the library.

SMILES	Jurkat NFkB inh	GPR7 antag	HSF1 inh	HSF-1 act	697 NFkB inh	T cruzi repl
CCN(CC)S(=O)(=O)c1cccc(-c2nnc(SCCCC(=O)c3ccc(F)cc3)o2)c1	7.4	4.6	16.1	45.7	-41.0	59.6*
COc1cc2cc(CCCOC(=O)c3ccc(F)cc3)oc(=O)c2cc1OC	-7.7	nt	nt	nt	-8.5	nt
Cc1ccc(C(=O)NC2CCCN(c3ccc(C(F)(F)F)cn3)C2)cn1 (stereo not given)	-3.8	4.2	12.4	53.7*	-24.8	-7.6
CS(=O)(=O)c1nc(-c2ccc(Br)cc2)cc(-c2ccccc2)c1C#N	29.0	5.6	1.2	7.6	21.7	35.7
CCC1C(=O)NCCN1C(=O)c1ccc2nc(Cc3cccc(Cl)c3)oc2c1 (stereo not given)	-2.5	0.7	-12.4	3.9	15.6	0.2
CC1=NN(/C(=N\c2nnc(C)s2)Nc2ccc(C(C)(C)C)cc2)[C@H](c2ccc(C)cc2)S1	0.2	-16.3	-20.5	-36.8	-23.4	56.7*
COc1ccc(Oc2ccc(N/C=C/C(=O)C(C)(C)C)cc2)cc1	-5.3	-1.6	13.6	21.9	-6.3	-3.1
C/C(=N\N=C(N)N)c1ccc(Cl)c(Cl)c1	-10.6	3.0	-2.1	1.3	1.1	53.4
COc1ccccc1NC(=O)CSc1nnc(-c2ccncc2)o1	-1.1	-11.0	-63.1*	-70.4	-10.1	-7.2
C[C@H](N)C(=O)OCc1ccc([N+](=O)[O-])cc1	2.6	-14.8	-0.9	-1.6	6.3	-3.3
c1ccc(N2CCN(c3nc(NCc4ccco4)c4ccccc4n3)CC2)cc1	2.8	5.3	11.0	20.3	-33.7	55.1*
CC(C)(C)n1nnnc1C(c1cccs1)N(Cc1cccnc1)Cc1ccccc1Cl (stereo not given)	3.2	5.6	8.2	6.7	25.5	70.6*
CC1(C)CC(=O)C(C2C3=C(CC(C)(C)CC3=O)OC3=C2C(=O)CC(C)(C)C3)=C(O)C1	22.4	-0.2	23.2	66.8*	10.1	-1.2
Cc1c(Cl)cccc1Nc1nc(NCCO)c2ccccc2n1	-5.7	5.0	0.4	12.8	0.9	56.5*
CCN1CCN(c2ccc(S(=O)(=O)N3CCCCC3)cc2NC(=O)c2cccc(F)c2)CC1	-0.2	nt	-7.3	-12.2	2.4	48.7
CC(=O)Nc1ccc(OCC(O)Cn2nc(C)c(C)c2C)cc1 (stereo not given)	-9.4	-6.1	-7.9	-7.4	-15.4	-11.4
COc1ccccc1NC(=O)CCN1C(=O)C2CC=CCC2C1=O (stereo not given)	6.4	-2.0	-3.4	-1.7	-34.5	-1.6
CC(C)(C)c1ccc(Cn2c(=N)n(CC(O)c3ccco3)c3ccccc32)cc1 (stereo not given)	18.2	23.6*	24.1	56.0*	-13.2	60.0*
CC1CCCCN1C(=O)C12CCC(C)(C(=O)C1)C2(C)C (stereo not given)	9.0	-8.8	-11.8	-5.8	6.5	10.0
COc1cc(OC)c(OC)cc1/C=C1\CC(C)C/C(=C\c2cc(OC)c(OC)cc2OC)C1=O (stereo not given)	nt	-9.0	-26.7	-25.1	nt	59.1*
O=c1[nH]cnc2c1ncn2-c1ccc(N(CCO)CCO)cc1	nt	nt	-7.6	-7.6	nt	nt
COc1ccccc1C(=O)CSc1nnc(-c2ccco2)o1	-6.3	-10.4	49.6	68.9*	-8.9	13.6
O=[N+]([O-])c1cccc(-c2cnc3ccccc3n2)c1	-58.3	-9.1	0.9	-0.5	-53.6	-1.7
C=CCn1c(NC(=O)c2ccc(C)cc2)nc2ccccc21	-58.3	-31.8	24.2	25.6	-113.0	61.3*
COc1ccc(C2(c3ccc(O)cc3O)CC(c3ccccc3Cl)NC(=S)N2)cc1 (stereo not given)	9.2	11.1	1.4	15.8	17.7	10.1
CCOc1c2ccc(C(=O)NCc3ccccc3OC)cc2nn1CC	-10.5	-6.5	-66.5*	-74.0	24.3	-3.2
Cc1c(C)n(CCc2ccccc2)c2ncnc(NCCO)c12	-65.1	22.6	42.6	?	-77.4	0.8
CC(=O)N(CCC(Cc1ccccc1)c1ccc2c(c1)OCO2)Cc1ccc(Cl)cc1 (stereo not given)	-0.5	10.0	-6.7	18.8	12.5	63.5*
O=c1oc2cc(O)ccc2cc1-c1ccccc1	-8.6	-1.9	14.1	11.5	-38.9	-20.3
COc1cc(-c2csc(NC3CCCCC3)n2)cc(OC)c1OC	-10.7	-11.7	-3.3	11.2	-3.8	43.0
